Measurements taken from ChEMBL document CHEMBL4020828, “Design and Syntheses of Highly Potent Teixobactin Analogues against Staphylococcus aureus, Methicillin-Resistant Staphylococcus aureus (MRSA), and Vancomycin-Resistant Enterococci (VRE) in Vitro and in Vivo” (J Med Chem, 2018).
Converted amounts (≈) assume the structure as drawn. The source made the active and inactive calls. No cut-off for these calls is given here.

Assays:
[1] = test system: Staphylococcus saprophyticus; test: Antibacterial activity against Staphylococcus saprophyticus ATCC 15305 after 24 hrs; format: functional; conditions: ATCC 15305, 24 h
Staphylococcus aureus [2] = test: Antibacterial activity against methicillin-resistant Staphylococcus aureus ATCC 33591 at 5 to 20 times MIC after 24 hrs; format: functional
[3] = Cytotoxicity against human primary HDF assessed as cytoskeleton or nuclear disruption at 15.62 to 250 ug/ml after 24 hrs by rhodamine-phalloidin/Hoechst 33342 staining-based fluorescence microscopic method; format: cell-based
Summary of the method: (§1)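 After 24 h peptide exposure, cells were fixed and stained with rhodamine-phalloidin (actin), Alexa Fluor 488 anti-α-tubulin and Hoechst 33342 (nuclei). They were then imaged by automated high-content microscopy. Nocodazole (10 µg/ml) served as toxicity control. Representative images shown at 62.5 µg/ml.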

Staphylococcus aureus [4] = test: (§2) Antibacterial activity against Staphylococcus aureus ATCC 29213 infected in C57BL6 mouse cornea assessed as decrease in corneal infiltrates at 0.3% administered tropically 2 times on day 1, 4 times on day 2 and 2 times on day 3 starting from 6 hrs post infection measured 48 hrs post last dose by slit-lamp photography; format: functional
Summary of the method: (§3)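 Mouse corneal epithelium scratched with a scalpel, then infected with 15 µl of 6×10⁶ CFU/ml S. aureus ATCC 29213. From 6 h p.i., 15 µl of PBS vehicle, 0.3% w/v peptide in PBS or 0.3% moxifloxacin was applied, 8 doses total. Outcomes were slit-lamp examination, AS-OCT corneal thickness and CFU counts of harvested corneas (mean log₁₀ CFU/tissue ± SEM).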

Enterococcus faecalis [5] = test: Antibacterial activity against vancomycin-resistant Enterococcus faecalis isolate 1002 after 24 hrs; format: functional; conditions: isolate 1002, 24 h
Staphylococcus aureus [6] = test: Ratio of MBC to MIC for Staphylococcus aureus ATCC 29213; format: functional
Staphylococcus aureus [7] = test: Bactericidal activity against Staphylococcus aureus ATCC 29213 after 24 hrs; format: functional
Staphylococcus aureus [8] = test: Antibacterial activity against Staphylococcus aureus ATCC 29213 at 5 to 20 times MIC after 24 hrs; format: functional
Staphylococcus aureus [9] = test: Bactericidal activity against Staphylococcus aureus ATCC 29213 assessed as log reduction in bacterial load at 0.5 to 1 ug/ml after 8 hrs by time-kill assay; format: functional
Enterococcus faecalis [10] = test: Antibacterial activity against vancomycin-resistant Enterococcus faecalis isolate 1004 after 24 hrs; format: functional; conditions: isolate 1004, 24 h
[11] = Cytotoxicity against human primary HDF assessed as cell viability at 15.62 to 250 ug/ml after 24 hrs by MTS assay relative to control; format: cell-based; conditions: primary HDF cells, read-out: Activity
Summary of the method: (§4)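 Cells exposed 24 h to peptide at 15.62–250 µg/ml, prepared fresh in culture medium from a 500 µg/ml stock. Controls were DMSO (0.1% v/v) or nocodazole (5 µg/ml in DMSO). Metabolic activity was read by MTS viability assay. Mean ± SEM of three independent triplicate experiments.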

Staphylococcus aureus [12] = test: Antibacterial activity against Staphylococcus aureus ATCC 29213 infected in C57BL6 mouse cornea assessed as decrease in bacterial load/tissue at 0.3% administered tropically 2 times on day 1, 4 times on day 2 and 2 times on day 3 starting from 6 hrs post infection measured 48 hrs post last dose; format: functional; set-up: scale not given: the % may be the effect or the level left; summary of the method: as §3
Staphylococcus aureus [13] = test: Bactericidal activity against methicillin-resistant Staphylococcus aureus ATCC 700699 after 24 hrs; format: functional
Oryctolagus cuniculus = test: Toxicity in New Zealand white rabbit corneal-damage model assessed as effect on wound healing at 0.3% administered 4 times a day tropically for 10 days by fluorescein staining-based slit-lamp biomicroscopy; conditions: in vivo, topical_or_ocular, 240 h
Summary of the method: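 Rabbit cornea circularly debrided, then 50 µl of 0.3% (w/v) peptide applied topically 4 times/day. Vehicle (PBS) served as control, 2 eyes PBS versus 4 eyes treated. Re-epithelialization and wound closure followed over time by fluorescein staining and slit-lamp biomicroscopy.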

[14] = Cytotoxicity against human primary HDF assessed as effect on cell morphology at 15.62 to 250 ug/ml after 24 hrs by rhodamine-phalloidin/Hoechst 33342 staining-based fluorescence microscopic method; summary of the method: as §1
Staphylococcus aureus [15] = test: Antibacterial activity against methicillin-resistant Staphylococcus aureus ATCC 700699 after 24 hrs; format: functional; conditions: ATCC 700699, 24 h
Staphylococcus aureus [16] = test: as §2, with “mean” for “decrease in”, “thickness” for “infiltrates”, “AS-OCT method (reference value: 186.2 +/- 17.5 micrometer)” for “slit-lamp photography”; format: functional; summary of the method: as §3
A549 [17] = test: Cytotoxicity against human A549 cells assessed as effect on cell morphology at 15.62 to 250 ug/ml after 24 hrs by rhodamine-phalloidin/Hoechst 33342 staining-based fluorescence microscopic method; conditions: a549, 24 h; summary of the method: as §1
[18] = test system: Staphylococcus epidermidis; test: Antibacterial activity against Staphylococcus epidermidis 12228 after 24 hrs; format: functional; conditions: Staphylococcus epidermidis, 12228, 24 h
Staphylococcus aureus [19] = test: Bactericidal activity against methicillin-resistant Staphylococcus aureus isolate 21455 after 24 hrs; format: functional
Staphylococcus aureus [20] = test: Bactericidal activity against Staphylococcus aureus 4299 after 24 hrs; format: functional
[21] = test system: Staphylococcus saprophyticus; test: Antibacterial activity against Staphylococcus saprophyticus ATCC BAA 750 after 24 hrs; format: functional; conditions: ATCC BAA 750, 24 h
Pseudomonas aeruginosa = test: Antibacterial activity against Pseudomonas aeruginosa after 24 hrs; format: functional
Staphylococcus aureus [22] = test: Antibacterial activity against methicillin-resistant Staphylococcus aureus isolate 1003 after 24 hrs; format: functional; conditions: isolate 1003, 24 h
Staphylococcus aureus [23] = test: Antibacterial activity against methicillin-resistant Staphylococcus aureus ATCC 33591 after 24 hrs; format: functional; conditions: ATCC 33591, 24 h
Enterococcus faecalis [24] = test: Antibacterial activity against vancomycin-resistant Enterococcus faecalis isolate 1008 after 24 hrs; format: functional; conditions: isolate 1008, 24 h
Staphylococcus aureus [25] = test: Ratio of MBC to MIC for Staphylococcus aureus 4299; format: functional
Staphylococcus aureus [26] = test: as §2, with “conjunctival chemosis” for “corneal infiltrates”; format: functional; summary of the method: as §3
Enterococcus faecalis [27] = test: Antibacterial activity against vancomycin-resistant Enterococcus faecalis isolate 1001 after 24 hrs; format: functional; conditions: isolate 1001, 24 h
Staphylococcus aureus [28] = test: as §2, with “mean” for “decrease in”, “thickness” for “infiltrates”, “24” for “48”, “AS-OCT method (reference value: 151.7 +/- 12.7 micrometer)” for “slit-lamp photography”; format: functional; summary of the method: as §3
Staphylococcus aureus [29] = test: Antibacterial activity against methicillin-resistant Staphylococcus aureus isolate 21455 after 24 hrs; format: functional; conditions: isolate 21455, 24 h
Staphylococcus aureus [30] = test: Antibacterial activity against methicillin-resistant Staphylococcus aureus isolate 42412 after 24 hrs; format: functional; conditions: isolate 42412, 24 h
A549 [31] = test: Cytotoxicity against human A549 cells assessed as cytoskeleton or nuclear disruption at 15.62 to 250 ug/ml after 24 hrs by rhodamine-phalloidin/Hoechst 33342 staining-based fluorescence microscopic method; format: cell-based; conditions: a549, 24 h; summary of the method: as §1
[32] = test system: Staphylococcus saprophyticus; test: Antibacterial activity against Staphylococcus saprophyticus ATCC 49907 after 24 hrs; format: functional; conditions: ATCC 49907, 24 h
Staphylococcus aureus [33] = test: Antibacterial activity against Staphylococcus aureus ATCC 29213 after 24 hrs; format: functional; conditions: ATCC 29213, 24 h
[34] = test system: Staphylococcus saprophyticus; test: Antibacterial activity against Staphylococcus saprophyticus ATCC 49453 after 24 hrs; format: functional; conditions: ATCC 49453, 24 h
[35] = Cytotoxicity against human A549 cells assessed as cell viability at 15.62 to 250 ug/ml after 24 hrs by MTS assay relative to control; format: cell-based; conditions: read-out: Activity; summary of the method: as §4
[36] = test system: Bacillus subtilis (Bacillus subtilis); test: Antibacterial activity against Bacillus subtilis ATCC 6633 after 24 hrs; conditions: ATCC 6633, 24 h
Enterococcus faecalis [37] = test: Antibacterial activity against vancomycin-resistant Enterococcus faecalis ATCC 29212 after 24 hrs; format: functional; conditions: ATCC 29212, 24 h
Enterococcus faecalis [38] = test: Antibacterial activity against vancomycin-resistant Enterococcus faecalis ATCC 700802 after 24 hrs; format: functional; conditions: ATCC 700802, 24 h
Bacillus cereus = test: Antibacterial activity against Bacillus cereus ATCC 11788 after 24 hrs; format: functional; conditions: ATCC 11788, 24 h
[39] = Cytotoxicity against human primary HDF assessed as loss of adhered cells at 5 ug/ml after 24 hrs by MTS assay; format: cell-based
Summary of the method: (§5)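 A549 lung epithelial cells or primary human dermal fibroblasts exposed 24 h to peptide (15.62–250 µg/ml, dissolved fresh in culture medium). Nocodazole (5 µg/ml in DMSO) served as toxicity control, with 0.1% v/v DMSO as vehicle control. Metabolic activity was read by MTS viability assay. Data are from three independent triplicate experiments, given as mean ± SEM.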

A549 [40] = test: Cytotoxicity against human A549 cells assessed as loss of adhered cells at 5 ug/ml after 24 hrs by MTS assay; format: cell-based; conditions: a549, 24 h; summary of the method: as §5

CC[C@@H](C)[C@@H](NC(=O)[C@@H](CCCNC(=N)N)NC(=O)[C@H](CO)NC(=O)[C@@H](NC(=O)[C@@H](Cc1ccccc1)NC)[C@@H](C)CC)C(=O)N[C@H](C(=O)N[C@@H](CO)C(=O)N[C@H]1C(=O)N[C@@H](C)C(=O)N[C@@H](CC(C)C)C(=O)N[C@@H]([C@@H](C)CC)C(=O)O[C@H]1C)[C@@H](C)CC
MIC [1]: < 0.0625 µg/mL
Activity (Staphylococcus aureus [2]): Active
Activity [3]: Non-Toxic
Activity (Staphylococcus aureus [4]): Active
MIC (Enterococcus faecalis [5]): 1 µg/mL (≈ 0.813 µM)
Ratio (Staphylococcus aureus [6]): <4
Activity (Staphylococcus aureus [7]): Active
Activity (Staphylococcus aureus [8]): Active
Activity (Staphylococcus aureus [9]): >=2 deltalog10CFU/ml
MIC (Enterococcus faecalis [10]): 0.25 µg/mL (≈ 0.203 µM)
viability at 24 h [11]: ≥ 80%
Activity (Staphylococcus aureus [12]): >99%
Activity (Staphylococcus aureus [13]): Active
Activity (Oryctolagus cuniculus): Non-Toxic
Activity [14]: Non-Toxic
MIC (Staphylococcus aureus [15]): 0.25 µg/mL (≈ 0.203 µM)
Activity (Staphylococcus aureus [16]): 121.7 um
Activity (A549 [17]): Non-Toxic
MIC [18]: < 0.0625 µg/mL
Activity (Staphylococcus aureus [19]): Active
Activity (Staphylococcus aureus [20]): Active
MIC [21]: < 0.0625 µg/mL
Activity (Pseudomonas aeruginosa): inactive
MIC (Staphylococcus aureus [22]): 0.5 µg/mL (≈ 0.407 µM)
MIC (Staphylococcus aureus [23]): 0.125 µg/mL (≈ 0.102 µM)
MIC (Enterococcus faecalis [24]): 0.5 µg/mL (≈ 0.407 µM)
Ratio (Staphylococcus aureus [25]): <4
Activity (Staphylococcus aureus [26]): Active
MIC (Enterococcus faecalis [27]): 0.5 µg/mL (≈ 0.407 µM)
Activity (Staphylococcus aureus [28]): 92.3 um
MIC (Staphylococcus aureus [29]): 0.0313 µg/mL (≈ 0.0255 µM)
MIC (Staphylococcus aureus [30]): 0.0313 µg/mL (≈ 0.0255 µM)
Activity (A549 [31]): Non-Toxic
MIC [32]: < 0.0625 µg/mL
MIC (Staphylococcus aureus [33]): < 0.0625 µg/mL
MIC [34]: < 0.0625 µg/mL
viability at 24 h [35]: ≥ 80%
MIC [36]: 0.125 µg/mL (≈ 0.102 µM)
MIC (Enterococcus faecalis [37]): 0.5 µg/mL (≈ 0.407 µM)
MIC (Enterococcus faecalis [38]): 0.5 µg/mL (≈ 0.407 µM)
MIC (Bacillus cereus): 0.5 µg/mL (≈ 0.407 µM)

COC(=O)Nc1nc2ccc(C(=O)c3cccs3)cc2[nH]1 [NOCODAZOLE]
Activity [39]: Toxic
Activity (A549 [40]): Toxic
